Key:
Neprilysin = target: T1, Neprilysin (Rattus norvegicus, UniProt P07861); experiment: Binding affinity of compound against rat kidney neutral endopeptidase (NEP) was determined
T1 sequence (P07861 whole entry): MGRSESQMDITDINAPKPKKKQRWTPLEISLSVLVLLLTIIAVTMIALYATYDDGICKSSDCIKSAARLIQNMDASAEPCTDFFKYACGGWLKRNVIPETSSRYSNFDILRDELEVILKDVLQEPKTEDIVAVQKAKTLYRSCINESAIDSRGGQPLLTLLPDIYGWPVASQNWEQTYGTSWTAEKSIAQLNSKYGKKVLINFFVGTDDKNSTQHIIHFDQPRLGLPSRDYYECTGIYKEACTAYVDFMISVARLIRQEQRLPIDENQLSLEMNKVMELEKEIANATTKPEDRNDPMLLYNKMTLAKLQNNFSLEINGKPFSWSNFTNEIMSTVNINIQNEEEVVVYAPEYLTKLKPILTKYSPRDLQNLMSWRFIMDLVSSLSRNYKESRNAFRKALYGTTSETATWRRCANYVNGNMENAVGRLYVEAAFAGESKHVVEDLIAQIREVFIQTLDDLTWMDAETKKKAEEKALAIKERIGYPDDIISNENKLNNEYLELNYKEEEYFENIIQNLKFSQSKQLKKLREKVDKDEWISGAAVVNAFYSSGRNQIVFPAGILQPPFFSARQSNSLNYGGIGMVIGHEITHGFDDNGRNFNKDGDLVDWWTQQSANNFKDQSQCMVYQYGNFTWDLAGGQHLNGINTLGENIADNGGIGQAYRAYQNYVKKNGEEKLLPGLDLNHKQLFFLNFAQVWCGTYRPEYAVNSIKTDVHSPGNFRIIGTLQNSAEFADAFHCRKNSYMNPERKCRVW
How it was run: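 Rat kidney NEP. Fluorogenic assay using dansyl-D-Ala-Gly-(p-nitro)Phe-Gly-OH as substrate. Inhibitor solutions assayed for thiol content with Ellman's reagent immediately prior to testing.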

[1] = target: T2, Angiotensin-converting enzyme (Oryctolagus cuniculus, UniProt P12822); experiment: Binding affinity of compound against rabbit lung angiotensin I-converting enzyme (ACE) was determined
T2 sequence (P12822 whole entry): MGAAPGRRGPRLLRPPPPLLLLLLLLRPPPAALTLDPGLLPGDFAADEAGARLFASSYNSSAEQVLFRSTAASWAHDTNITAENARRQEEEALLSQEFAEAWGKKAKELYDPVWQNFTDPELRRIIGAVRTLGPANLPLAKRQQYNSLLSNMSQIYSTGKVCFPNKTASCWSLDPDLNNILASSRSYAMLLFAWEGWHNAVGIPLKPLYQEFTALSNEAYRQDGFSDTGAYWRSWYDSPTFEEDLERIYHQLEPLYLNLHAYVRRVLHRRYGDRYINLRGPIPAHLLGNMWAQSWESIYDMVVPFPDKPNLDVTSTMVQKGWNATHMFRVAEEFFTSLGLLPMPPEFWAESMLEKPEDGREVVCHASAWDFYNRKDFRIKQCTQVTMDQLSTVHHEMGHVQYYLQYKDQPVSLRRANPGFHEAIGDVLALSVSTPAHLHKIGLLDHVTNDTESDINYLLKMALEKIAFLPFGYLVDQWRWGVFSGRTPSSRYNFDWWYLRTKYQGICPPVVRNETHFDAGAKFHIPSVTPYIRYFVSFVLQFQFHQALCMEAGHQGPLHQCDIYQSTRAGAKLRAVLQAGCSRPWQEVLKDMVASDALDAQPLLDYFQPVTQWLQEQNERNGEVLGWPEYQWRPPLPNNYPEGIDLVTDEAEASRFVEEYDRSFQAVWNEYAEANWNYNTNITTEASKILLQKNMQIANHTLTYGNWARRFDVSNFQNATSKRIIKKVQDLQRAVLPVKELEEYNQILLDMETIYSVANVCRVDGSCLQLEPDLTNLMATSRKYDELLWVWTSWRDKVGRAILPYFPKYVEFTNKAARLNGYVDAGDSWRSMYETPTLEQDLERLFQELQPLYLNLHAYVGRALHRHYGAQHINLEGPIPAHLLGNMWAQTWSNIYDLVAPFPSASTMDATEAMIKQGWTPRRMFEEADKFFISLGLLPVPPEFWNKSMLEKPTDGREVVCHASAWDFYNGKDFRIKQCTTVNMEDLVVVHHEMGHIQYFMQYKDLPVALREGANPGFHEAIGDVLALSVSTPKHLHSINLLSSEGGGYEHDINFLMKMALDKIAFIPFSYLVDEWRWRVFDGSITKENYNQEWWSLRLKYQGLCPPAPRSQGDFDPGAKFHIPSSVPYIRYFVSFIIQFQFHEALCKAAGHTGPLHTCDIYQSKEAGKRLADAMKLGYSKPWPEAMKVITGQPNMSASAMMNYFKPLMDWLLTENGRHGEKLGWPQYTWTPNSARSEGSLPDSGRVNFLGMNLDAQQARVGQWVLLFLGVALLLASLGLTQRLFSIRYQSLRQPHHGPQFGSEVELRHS
How it was run: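 Rabbit lung ACE. Spectrophotometric assay with recrystallized (furylacryloyl)phenylalanyl-glycylglycine as substrate; colored contaminants removed beforehand. Thiol content of inhibitor solutions checked with Ellman's reagent just before testing.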

In the case of O=C(O)[C@H](CCc1ccccc1)N[C@@H]1Cc2ccccc2C2CCC[C@H](C(=O)O)N2C1=O (some centres not stated), the Ki (Neprilysin) is reported as > 10000 nM and the Ki [1] is reported as 0.004 nM.

Compound O=C(CS)N[C@@H]1Cc2ccccc2C2CCC[C@H](C(=O)O)N2C1=O (some centres not stated) has a Ki (Neprilysin) of 5 nM and a Ki [1] of 2 nM.

O=C(NC1Cc2ccccc2C2CCC[C@H](C(=O)O)N2C1=O)C(S)Cc1ccccc1 (stereo in doubt) gave a Ki (Neprilysin) of 0.08 nM and a Ki [1] of 0.11 nM.

In the case of O=C(O)[C@H]1CCCC2c3ccccc3C[C@@H](CS)C(=O)N21 (stereo in doubt; 3), the Ki (Neprilysin) is reported as > 300 nM and the Ki [1] is reported as 2 nM.

For O=C(O)[C@H]1CCCC2c3ccccc3C[C@@H](CS)C(=O)N21 (stereo in doubt; 4), the Ki (Neprilysin) was 45 nM and the Ki [1] was > 7 nM.

O=C(NC1Cc2ccccc2C2CCC[C@H](C(=O)O)N2C1=O)C(S)Cc1ccccc1 (stereo in doubt; 11b) was tested, and the Ki (Neprilysin) was 0.07 nM and the Ki [1] was 4.5 nM.

Reference: ChEMBL document CHEMBL1126771, “Application of a conformationally restricted Phe-Leu dipeptide mimetic to the design of a combined inhibitor of angiotensin I-converting enzyme and neutral endopeptidase 24.11” (J Med Chem, 1993)
